Calls of active or inactive are those of the source. The rule behind the calls is not given here.
What was measured:
[1] = Induction of disruption of r(CCUG)12-MBNL1 complex (unknown origin) incubated for 15 mins by TR-FRET assay; set-up: species or system Homo sapiens
Procedure, shortened: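 Biotinylated r(CCUG)12 was folded at 60 °C for 5 min in 20 mM HEPES pH 7.5, 110 mM KCl, 10 mM NaCl. It was then brought to assay buffer (plus 2 mM MgCl2, 2 mM CaCl2, 5 mM DTT, 0.1% BSA, 0.5% Tween-20) and preincubated 15 min with MBNL1-His6 (final 80 nM RNA, 60 nM protein). Compound was added for 15 min, then streptavidin-XL665 (40 nM) and anti-His6-Tb (0.44 ng/μL) for 30 min at room temperature. TR-FRET 545/665 ratios were read; IC50 was taken from dose-response fits.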

Homo sapiens [2] = species on record: Homo sapiens; experiment: Binding affinity to r(GACAGCCUGCUGUC)2 duplex (unknown origin) assessed as positive phase signal at 300 uM by waterLOGSY NMR spectroscopy
Procedure, shortened: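 For WaterLOGSY NMR, each compound at 300 μM was run alone or with 15 μM RNA (20:1 compound:RNA) in H2O containing 5% D2O by volume.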

Fibroblast [3] = experiment: Cytotoxicity against DM2 patient derived fibroblast assessed as cell viability at 5 uM incubated for 48 hrs by Cell Titre-Glo assay; type: cell-based; conditions: human
Procedure, shortened: (§1)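 DM2 patient-derived fibroblasts were grown in high-glucose DMEM with 20% FBS at 37 °C, 5% CO2. After 48 h of compound treatment, viability was read as CellTiter-Glo luminescence after 10 min at room temperature (n = 6 replicates, one independent experiment).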

Homo sapiens [4] = species on record: Homo sapiens; experiment: Inhibition of r(CCUG)12-MBNL1 complex formation (unknown origin) assessed as rescue of IR exon 11 splicing defect at 5 uM by RT-PCR analysis; set-up: scale not given: the % may be the effect or the level left
Procedure, shortened: (§2)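 DM2 patient fibroblasts were treated at ~40% confluency for 48 h. About 1 μg of total RNA was reverse transcribed, and IR exon 11 was PCR-amplified for 35 cycles (95 °C/58 °C/72 °C). Products were resolved on 2% agarose stained with ethidium bromide and quantified by densitometry. Percent rescue was calculated as (DM2 untreated − treated exclusion)/(DM2 untreated − WT exclusion) × 100.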

Homo sapiens [5] = species on record: Homo sapiens; experiment: Binding affinity to r(GACAGCCUGCUGUC)2 (unknown origin) duplex assessed as resonance shift in H6 and H8 protons of RNA […] by 1D NMR spectroscopy
Procedure, shortened: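 For 1D NMR, RNA at 100 μM in 100% D2O was titrated with compound at 0.5, 1.0, 1.5 and 2.0 compound:RNA molar ratios, each in a separate sample.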

Fibroblast [6] = experiment: Cytotoxicity against DM2 patient derived fibroblast assessed as cell viability upto 20 uM incubated for 48 hrs by Cell Titre-Glo assay; type: cell-based; conditions: human; procedure, shortened: as §1
Homo sapiens [7] = species on record: Homo sapiens; experiment: Inhibition of r(CCUG)12-MBNL1 complex formation (unknown origin) assessed as rescue of IR exon 11 splicing defect at 1 uM by RT-PCR analysis; set-up: scale not given: the % may be the effect or the level left; procedure, shortened: as §2

Row | Structure (SMILES) | IC50 [1] [µM] | other results
1 | Cc1ccc2nc(Nc3ccc4nc(-c5cc[nH]n5)sc4c3)nc(NCCCO)c2c1 | 20 | 
2 | Cc1ccccc1Nc1nc(NCCCO)c2ccccc2n1 | 80 | 
3 | Cc1n[nH]c2nc(Nc3ccc4c(c3)OCCO4)nc(NCCCO)c12 | 200 | 
4 | CC(=O)Nc1cccc(Nc2nc(N3CCCC3)c3ccccc3n2)c1 | 70 | 
5 | CN(C)c1ccc(Nc2nc(N3CCOCC3)c3ccccc3n2)cc1 | 200 | 
6 | Cc1ccc2nc(Nc3ccc4nc(NCC(C)(C)O)sc4c3)nc(NCCCO)c2c1 | 1 | Activity (Fibroblast [3]): Non-Toxic; Activity (Homo sapiens [4]): 30%
7 | C=CCNc1nc(Nc2ccc(O)cc2)nc2ccccc12 | 85 | 
8 | Cc1ccc2nc(Nc3ccc4nc(NCCc5ccc(S(N)(=O)=O)cc5)sc4c3)nc(NCCCO)c2c1 | 10 | 
9 | OCCCNc1nc(Nc2ccc3c(c2)OCCO3)nc2c(F)cccc12 | 200 | 
10 | OCCCNc1nc(Nc2ccc3c(c2)OCCO3)nc2c1COC2 | 200 | 
11 | COC(=O)c1cccc(Nc2nc(N)c3ccccc3n2)c1 | 200 | 
12 | COCCn1cncc1CNC(=O)Nc1ccc2cnn(C)c2c1 | 200 | 
13 | Cc1ccc2nc(Nc3ccc4nc(-c5ccc6[nH]ccc6c5)sc4c3)nc(NCCCO)c2c1 | 200 | 
14 | Cc1ccc2nc(Nc3ccc4nc(NCCN(C)C)sc4c3)nc(NCCCO)c2c1 | 4 | Activity (Fibroblast [3]): Non-Toxic; Activity (Homo sapiens [7]): inactive; Activity (Homo sapiens [4]): inactive
15 | OCCCNc1nc(Nc2cccc(F)c2)nc2ccccc12 | 135 | 
16 | Cc1ccc2nc(Nc3ccc4nc(NCc5ccc6c(c5)OCO6)sc4c3)nc(NCCCO)c2c1 | 105 | 
17 | CN(C)c1nc(Nc2ccc3c(c2)OCCO3)nc2ccccc12 | 80 | 
18 | Cc1ccc2nc(Nc3ccc4nc(NCCOCc5ccccc5)sc4c3)nc(NCCCO)c2c1 | 20 | 
19 | Cc1ccc2nc(Nc3ccc4nc(-c5ccccc5C)sc4c3)nc(NCCCO)c2c1 | 200 | 
20 | CC(=O)c1cccc(Nc2nc(N(C)C)c3ccccc3n2)c1 | 100 | 
21 | COc1cccc(Nc2nc(N(C)C)c3ccccc3n2)c1 | 85 | 
22 | CN(c1ccc2c(c1)OCCO2)c1nc(NCCCO)c2ccccc2n1 | 200 | 

Row | Structure (SMILES) | IC50 [1] [µM] | other results
23 | CC(=O)Nc1ccc(Nc2nc(NCCO)c3ccccc3n2)cc1 | 60 | 
24 | CC(C)(C)C(Cn1ccnc1)NC(=O)Nc1ccc2[nH]ncc2c1 (stereo not given) | 190 | 
25 | Cc1ccc2nc(Nc3ccc4nc(N5CCN(C)CC5)sc4c3)nc(NCCCO)c2c1 | 1 | Activity (Fibroblast [3]): Toxic
26 | OCCCNc1nc(Nc2ccc3c(c2)OCCO3)nc2ccccc12 | 50 | Activity (Homo sapiens [5]): Active; Activity (Homo sapiens [7]): 12%; Activity (Homo sapiens [2]): Active; Activity (Fibroblast [6]): Non-Toxic; Activity (Homo sapiens [4]): 50%
27 | CCNc1nc(Nc2ccc(O)cc2)nc2ccccc12 | 100 | 
28 | Cc1nc2ccc(Nc3nc(NCCCO)c4ccccc4n3)cc2o1 | 10 | 
29 | COc1ccc(Nc2nc(N(C)C)c3ccccc3n2)cc1 | 65 | 
30 | CC(=O)Nc1ccc(Nc2nc(N3CCCC3)c3ccccc3n2)cc1 | 35 | Activity (Homo sapiens [2]): inactive
31 | CCn1nc(CNC(=O)CN(C)C2CCNCC2)c2ccccc21 | 70 | 
32 | COc1cc(-c2nc3cc(-n4cnnn4)ccc3[nH]2)ccc1OCCN1CCCC1 | 70 | 
33 | OCCCNc1nc(Nc2ccc3c(c2)OCO3)nc2ccccc12 | 200 | 
34 | Cn1ncc2ccc(Nc3nc(NCCCO)c4ccccc4n3)cc21 | 30 | 
35 | CN(C)c1nc(Nc2ccc(O)cc2)nc2ccccc12 | 70 | 
36 | Cc1nc2ccc(Nc3nc(NCCCO)c4ccccc4n3)cc2s1 | 7 | 
37 | CNc1nc(Nc2cccc(O)c2)nc2ccccc12 | 105 | 
38 | Cc1ccc2nc(Nc3ccc4nc(NCCOc5ccccc5)sc4c3)nc(NCCCO)c2c1 | 110 | 
39 | CN(C)c1nc(Nc2cccc(O)c2)nc2ccccc12 | 75 | 
40 | Cc1ccc2nc(Nc3ccc4nc(C)oc4c3)nc(NCCCO)c2c1 | 10 | 
41 | CN1CCOc2cc(Nc3nc(NCCCO)c4ccccc4n3)ccc21 | 70 | 
42 | Cn1nc(Nc2nc(NCCCO)c3ccccc3n2)c2ccccc21 | 200 | 
43 | COc1cccc(Nc2nc(NCCCO)c3ccccc3n2)c1 | 100 | 
44 | OCCCNc1nc(Nc2ccccc2)nc2ccccc12 | 165 | 

The remaining compounds from weak to strong by IC50 [1], led by results:

Row | IC50 [1] [µM] | Structure (SMILES) | other results
45 | 200 | CCOc1cc(-c2nc3cc(-n4cnnn4)ccc3[nH]2)ccc1O | 
46 | 200 | Cc1ccc2nc(Nc3ccc4nc(-c5ccc(F)cc5)sc4c3)nc(NCCCO)c2c1 | Activity (Fibroblast [3]): Toxic
47 | 200 | OCCCNc1nc(Nc2ccc3c(c2)OCCO3)nc2cc(F)ccc12 | 
48 | 200 | Cc1ccc2nc(Nc3ccc4nc(C(N)=O)sc4c3)nc(NCCCO)c2c1 | 
49 | 200 | OCCCNc1nc(Nc2cccc(O)c2)nc2ccccc12 | 
50 | 200 | Cc1ccc2nc(Nc3ccc4nc(-c5cccc(F)c5)sc4c3)nc(NCCCO)c2c1 | 
51 | 200 | CC(=O)Nc1ccc(Nc2nc(NCCCO)c3ccccc3n2)cc1 | 
52 | 170 | OCCCNc1nc(Nc2ccc3c(c2)OC(F)(F)O3)nc2ccccc12 | 
53 | 155 | CN1CCN(c2nc(Nc3ccc(O)cc3)nc3ccccc23)CC1 | 
54 | 150 | Cc1ccc(Nc2nc(NCCCO)c3ccccc3n2)cc1 | 
55 | 135 | Cc1c(Nc2nc(NCCCO)c3ccccc3n2)ccc2c1OCCO2 | 
56 | 135 | CCNc1nc(Nc2cccc(O)c2)nc2ccccc12 | 
57 | 110 | CC(=O)Nc1cccc(Nc2nc(NCCCO)c3ccccc3n2)c1 | 
58 | 105 | Cc1cccc2c(NCCCO)nc(Nc3ccc4c(c3)OCCO4)nc12 | 
59 | 105 | CCOc1ccc(C(=O)Nc2cc(-c3nc4ccccc4[nH]3)ccc2Cl)cc1[N+](=O)[O-] | 
60 | 95 | OCCCNc1nc(Nc2ccc(O)cc2)nc2ccccc12 | 
61 | 95 | CC(O)c1cccc(Nc2nc(N(C)C)c3ccccc3n2)c1 (stereo not given) | 
62 | 90 | CC(=O)Nc1cccc(Nc2nc(NCC3CCCO3)c3ccccc3n2)c1 (stereo not given) | 
63 | 90 | OCCCNc1nc(Nc2ccc3c(c2)OCCO3)nc2c1CCCC2 | 

Row | IC50 [1] [µM] | Structure (SMILES) | other results
64 | 80 | CC(=O)Nc1cccc(Nc2nc(N(C)C)c3ccccc3n2)c1 | 
65 | 75 | CC(=O)c1cccc(Nc2nc(NCCCO)c3ccccc3n2)c1 | 
66 | 70 | CC(O)c1cccc(Nc2nc(N3CCCC3)c3ccccc3n2)c1 (stereo not given) | 
67 | 60 | CN(C)c1ccc(Nc2nc(N(C)C)c3ccccc3n2)cc1 | 
68 | 60 | OCCCNc1nc(Nc2ccc3c(c2)OCCO3)nc2ccc(F)cc12 | 
69 | 50 | CN(C)c1nc(Nc2ccc(C(N)=O)cc2)nc2ccccc12 | Activity (Homo sapiens [2]): inactive
70 | 50 | COc1ccc(Nc2nc(NCCO)c3ccccc3n2)cc1Cl | 
71 | 45 | CC(=O)Nc1ccc(Nc2nc(NCC3CCCO3)c3ccccc3n2)cc1 (stereo not given) | Activity (Homo sapiens [5]): Active; Activity (Homo sapiens [2]): Active; Activity (Fibroblast [6]): Non-Toxic
72 | 40 | COc1ccc(Nc2nc(NCCCO)c3ccccc3n2)cc1 | Activity (Homo sapiens [5]): Active; Activity (Homo sapiens [2]): Active; Activity (Fibroblast [6]): Non-Toxic
73 | 40 | CN(C)c1ccc(Nc2nc(NCCCO)c3ccccc3n2)cc1 | Activity (Homo sapiens [5]): Active; Activity (Homo sapiens [2]): Active; Activity (Fibroblast [6]): Non-Toxic
74 | 30 | Cc1ccc2nc(Nc3ccc4cnn(C)c4c3)nc(NCCCO)c2c1 | Activity (Fibroblast [3]): Toxic
75 | 30 | CCNc1nc(Nc2ccc(NC(C)=O)cc2)nc2ccccc12 | Activity (Homo sapiens [2]): inactive
76 | 12.7 | Cc1ccc2nc(Nc3ccc4c(c3)OCCO4)nc(NCCCO)c2c1 | 
77 | 10 | Cc1ccc2nc(Nc3ccc4nc(N(CCO)CCO)sc4c3)nc(NCCCO)c2c1 | 
78 | 0.4 | Cc1ccc2nc(Nc3ccc4nc(NC5CCN(Cc6ccccc6)CC5)sc4c3)nc(NCCCO)c2c1 | Activity (Fibroblast [3]): Toxic
79 | 0.3 | Cc1ccc2nc(Nc3ccc4nc(NCC(C)C)sc4c3)nc(NCCCO)c2c1 | Activity (Fibroblast [3]): Toxic
80 | 0.3 | Cc1ccc2nc(Nc3ccc4nc(NCCN5CCOCC5)sc4c3)nc(NCCCO)c2c1 | Activity (Fibroblast [3]): Toxic
81 | 0.2 | Cc1ccc2nc(Nc3ccc4nc(N5CCOCC5)sc4c3)nc(NCCCO)c2c1 | Activity (Fibroblast [3]): Toxic

— ChEMBL document CHEMBL5032499, “A Druglike Small Molecule that Targets r(CCUG) Repeats in Myotonic Dystrophy Type 2 Facilitates Degradation by RNA Quality Control Pathways” (J Med Chem, 2021)
